Results from different studies.
Compare with care: the assays were run in different laboratories.
NTRK3: NT-3 growth factor receptor (NTRK3, Homo sapiens, UniProt Q16288)
MDH2: Malate dehydrogenase, mitochondrial (MDH2, Sus scrofa, UniProt P00346)
CXCR4: C-X-C chemokine receptor type 4 (CXCR4, Homo sapiens, UniProt P61073)
PLA2G5: Phospholipase A2 group V (PLA2G5, Homo sapiens, UniProt P39877)
AKT1: RAC-alpha serine/threonine-protein kinase (AKT1, Homo sapiens, UniProt P31749)
CDK9 with cyclin T1: Cyclin-dependent kinase 9, with cyclin T1 (CDK9, Homo sapiens, UniProt P50750)
SRC: Proto-oncogene tyrosine-protein kinase Src (SRC, Homo sapiens, UniProt P12931)

CNC(=O)c1cc2c(Oc3ccc(NC(=O)C4(C(=O)Nc5ccc(F)cc5)CC4)cc3)ccnc2cc1OC — IC50 (NTRK3; enzyme activity; inhibitor; radiometric): 0.01 µM
O=S(=O)(Nc1ccc(-c2nc3cc(NS(=O)(=O)c4cccc(C(F)(F)F)c4)ccc3o2)cc1)c1cccc(C(F)(F)F)c1 — IC50 (MDH2; enzyme activity; inhibitor): > 62.5 µM
CCN(CC)CCOc1ccc2c(c1)C(=O)c1cc(OCCN(CC)CC)ccc1-2 — IC50 (Acetylcholinesterase (ACHE, Homo sapiens, UniProt P22303); enzyme activity; inhibitor): 0.0646 µM
COc1ccc(S(=O)(=O)Nc2ccc(-c3nc4cc(NS(=O)(=O)c5ccc(OC)cc5)ccc4o3)cc2)cc1 — IC50 (MDH2; enzyme activity; inhibitor): > 62.5 µM
c1ccc(-n2cc(CCN(Cc3nc(C4CC4)no3)Cc3nc(C4CC4)no3)cn2)cc1 — IC50 (CXCR4; β-arrestin recruitment): 200 µM
O=S(=O)(Nc1ccc(-c2nc3cc(NS(=O)(=O)c4ccc(Cl)s4)ccc3o2)cc1)c1ccc(Cl)c(C(F)(F)F)c1 — IC50 (MDH2; enzyme activity; inhibitor): > 62.5 µM
CC(C)=CCC/C(C)=C/Cc1ccc[n+](CC(P(=O)([O-])O)P(=O)(O)O)c1 (stereo not drawn) — IC50 (Geranylgeranyl pyrophosphate synthase (GGPS1, Homo sapiens, UniProt O95749); enzyme activity; inhibitor): 10 µM
Nc1ccc(S(=O)(=O)Nc2ccc(-c3nc4cc(NS(=O)(=O)c5ccc(N)cc5)ccc4o3)cc2)cc1 — IC50 (MDH2; enzyme activity; inhibitor): > 62.5 µM
Cc1n[nH]c2nncnc12 — IC50 (deoD (Escherichia coli, UniProt P0ABP8); enzyme activity; inhibitor; pH 7): ~700 µM
O=C(O)/C=C/c1ccc(O)cc1 — IC50 (PLA2G5; enzyme activity; inhibitor; Ellman): 55.1 µM
CCc1ccc(OCc2nnc(SCc3nc(C)no3)n2Cc2ccccc2)cc1 — IC50 (CXCR4; β-arrestin recruitment): 50 µM
CC(=O)c1cccc(N=Nc2c(C(=O)O)cc(O)c(O)c2O)c1 — IC50 (PLA2G5; enzyme activity; inhibitor; Ellman): 8.47 µM
Cc1ccc(C(=O)Nc2ccc(Oc3cc4cnn(C)c4cc3-c3cn[nH]c3)c(F)c2)c(=O)n1-c1ccc(F)cc1 — IC50 (Tyrosine-protein kinase Mer (MERTK, Homo sapiens, UniProt Q12866); cell growth or viability; ATP luminescence): 0.01 µM
CC(C)(C)n1nc(-c2ccc3nc(OC4CC4)ccc3c2)c(C(N)=O)c1N — IC50 (Calcium/calmodulin-dependent protein kinase kinase 2 (CAMKK2, Homo sapiens, UniProt Q96RR4); cell-free assay): > 10 µM
CCS(=O)(=O)c1ncc(N(Cc2ccco2)Cc2ccco2)c(C(=O)Nc2c(C)cccc2C)n1 — IC50 (CXCR4; β-arrestin recruitment; antagonist): 13 µM
COc1c(Br)cccc1C(=O)Nc1ccc(Sc2nc3ccccc3s2)cc1 — IC50 (MDH2; enzyme activity; inhibitor): > 62.5 µM
O=C(O)c1cc(O)c(O)c(O)c1 — IC50 (PLA2G5; enzyme activity; inhibitor; Ellman): 9.79 µM
COc1ccc(S(=O)(=O)Nc2ccc3oc(-c4ccc(NS(=O)(=O)c5cc(F)ccc5OC)cc4)nc3c2)cc1 — IC50 (MDH2; enzyme activity; inhibitor): > 62.5 µM
COc1ccc(-c2nn3c(C)nnc3s2)cc1 — IC50 (DNA dC->dU-editing enzyme APOBEC-3A (Homo sapiens, UniProt P31941); enzyme activity; inhibitor): > 100 µM
CC(C)(C)n1nc(-c2cnc3cc(OC4CC4)ccc3c2)c(C(N)=O)c1N — IC50 (AKT1; cell-free assay): > 10 µM
O=c1cc(-c2ccc3c(c2)OCO3)oc2c1ccc1occc12 — IC50 (CDK9 with cyclin T1; enzyme activity; inhibitor; ADP detection): 31.4 µM
OCc1cc(C(O)CNCCCCCCOCCCCc2ccccc2)ccc1O (stereo not drawn) — IC50 (CXCR4; calcium signal; antagonist): 38.3 µM
COc1ccc2c(Oc3ccc4c(C(=O)Nc5ccccc5N)cccc4c3)ccnc2c1 — IC50 (AKT1; enzyme activity; inhibitor): > 0.5 µM
CN1CCN(c2ccc(Nc3ncc4cc(C#N)c(=O)n(C5CCCC5)c4n3)cc2)CC1 — IC50 (Cyclin-dependent kinase 1, with cyclin A (CDK1, Homo sapiens, UniProt P06493); enzyme activity; inhibitor): 7.41 µM
COc1ccc(S(=O)(=O)Nc2ccc3oc(-c4ccc(NC(=O)C5CCN(C(C)=O)CC5)cc4)nc3c2)cc1 — IC50 (MDH2; enzyme activity; inhibitor): > 62.5 µM
CCN1CCN(Cc2ccc(NC(=O)c3ccc(C)c(NC(=O)c4cncc(I)c4)c3)cc2C(F)(F)F)CC1 — IC50 (Ephrin type-A receptor 2 (EPHA2, Homo sapiens, UniProt P29317); enzyme activity; inhibitor; ADP detection): 0.578 µM
COc1ccc(S(=O)(=O)Nc2ccc3oc(-c4ccc(NC(=O)c5ccc(Cl)s5)cc4)nc3c2)cc1 — IC50 (MDH2; enzyme activity; inhibitor): > 62.5 µM
CCc1ccc(NC(=O)c2nc(S(C)(=O)=O)ncc2N(Cc2ccccc2)Cc2ccco2)cc1 — IC50 (CXCR4; β-arrestin recruitment; antagonist): 13 µM
CC1=C(/C=C/C(C)=C/C=C/C(C)=C/C(=O)O)C(C)(C)CCC1 — IC50 (Prothrombin (Rattus norvegicus, UniProt P18292); enzyme activity; inhibitor): 163 µM
O=C(Nc1ccn(Cc2ccc(O)cc2C(F)(F)F)n1)c1c(F)cccc1F — IC50 (Voltage-dependent T-type calcium channel subunit alpha-1H (CACNA1H, Homo sapiens, UniProt O95180); ion current; inhibitor): > 10 µM
CCOC(=O)C1CCN(C(=O)c2ccc(N(CC)Cc3cnc4nc(N)nc(N)c4n3)cc2)CC1 — IC50 (Cytochrome P450 2C9 (CYP2C9, Homo sapiens, UniProt P11712); enzyme activity; inhibitor; luciferase): 8.51 µM
CS(=O)(=O)c1ncc(N(Cc2ccccc2)Cc2ccco2)c(C(=O)Nc2ccccc2Cl)n1 — IC50 (CXCR4; β-arrestin recruitment; antagonist): 40 µM
Cc1cnc(-c2ccc(-c3ccc(NC(=O)Nc4c(F)cc(F)cc4F)cc3F)c3c2C(=O)NC3)[nH]1 — IC50 (SRC; enzyme activity; inhibitor): 0.0004 µM
C=CC(=O)Nc1ccc(N2CCC[C@@H](Nc3ncc(Cl)c(-c4c[nH]c5ccccc45)n3)C2)c(F)c1 — IC50 (CDK9 with cyclin T1; enzyme activity; inhibitor; FRET): 0.436 µM
Nc1ncnc2c1c(Cc1cccc3ccccc13)nn2CC1CCNCC1 — IC50 (SRC; enzyme activity; inhibitor): > 20 µM
CC(=O)c1ccc(N=Nc2c(C(=O)O)cc(O)c(O)c2O)cc1 — IC50 (PLA2G5; enzyme activity; inhibitor; Ellman): 7.15 µM
[Na+].[Na+].[Na+].[O]=[V]([O-])([O-])[O-] — IC50 (Tyrosine-protein phosphatase non-receptor type 6 (PTPN6, Homo sapiens, UniProt P29350); enzyme activity; inhibitor; absorbance): 4.4 µM
CC(=O)NS(=O)(=O)c1ccc(NC(=O)C=CC(=O)O)cc1 — IC50 (Dipeptidyl peptidase 4 (DPP4, Homo sapiens, UniProt P27487); enzyme activity; inhibitor; fluorescence): 59.3 µM
CCn1ncc2c1-c1cnc(N)c(c1)O[C@H](C)c1cc(F)ccc1-c1nn(C)nc1C2 — IC50 (NTRK3; enzyme activity; inhibitor): 0.19 µM
Cc1noc(C)c1CN(C(=O)CCc1nc(Cc2ccccc2)no1)c1ccccc1 — IC50 (CXCR4; β-arrestin recruitment): 200 µM
C[C@@H](N)COc1ccc(-c2cnc3ccc(N[C@H](C)c4cccc(F)c4)nn23)cc1 — IC50 (NTRK3; enzyme activity; inhibitor): 0.0042 µM
COc1c(C(=O)/C=C(\O)c2ccccc2)ccc2occc12 — IC50 (CDK9 with cyclin T1; enzyme activity; inhibitor; ADP detection): > 100 µM
